Several values for one entry are separate records, joined by “and”; a condition that tells them apart may be missing. Identical values can stand only once.
Tests used:
SK-N-MC cells = assay: CGRP-induced Ca2+ signaling, desensitization and resensitization; type: cell-based, human; conditions: SM-19712 10 μM
How it was run: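 SK-N-MC cells (endogenous CLR/RAMP1) were loaded with Fura-2AM for [Ca2+]i at 37°C. Single challenge used CGRP 100 nM. Desensitization: CGRP 100 nM or vehicle (1 h, 37°C), wash, CGRP-free recovery (4 h for resensitization), then CGRP 100 nM rechallenge. SM-19712 10 μM or DMSO was preincubated 20–60 min and kept throughout. Response was expressed as % of vehicle-treated cells.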

HEK-CLR-RAMP1 cells [1] = assay: Endocytosis and degradation of internalized 125I-His8-CGRP; type: cell-based, human; conditions: 30 min after internalization; SM-19712 10 μM, bafilomycin A1 0.15 or 1 μM
[2] = target: T1, recombinant human (rh) ECE-1 (Homo sapiens, UniProt P42892); assay: Peptide degradation by rhECE-1; type: biochemical; conditions: inhibitor 100 μM
T1 sequence (P42892 1-770): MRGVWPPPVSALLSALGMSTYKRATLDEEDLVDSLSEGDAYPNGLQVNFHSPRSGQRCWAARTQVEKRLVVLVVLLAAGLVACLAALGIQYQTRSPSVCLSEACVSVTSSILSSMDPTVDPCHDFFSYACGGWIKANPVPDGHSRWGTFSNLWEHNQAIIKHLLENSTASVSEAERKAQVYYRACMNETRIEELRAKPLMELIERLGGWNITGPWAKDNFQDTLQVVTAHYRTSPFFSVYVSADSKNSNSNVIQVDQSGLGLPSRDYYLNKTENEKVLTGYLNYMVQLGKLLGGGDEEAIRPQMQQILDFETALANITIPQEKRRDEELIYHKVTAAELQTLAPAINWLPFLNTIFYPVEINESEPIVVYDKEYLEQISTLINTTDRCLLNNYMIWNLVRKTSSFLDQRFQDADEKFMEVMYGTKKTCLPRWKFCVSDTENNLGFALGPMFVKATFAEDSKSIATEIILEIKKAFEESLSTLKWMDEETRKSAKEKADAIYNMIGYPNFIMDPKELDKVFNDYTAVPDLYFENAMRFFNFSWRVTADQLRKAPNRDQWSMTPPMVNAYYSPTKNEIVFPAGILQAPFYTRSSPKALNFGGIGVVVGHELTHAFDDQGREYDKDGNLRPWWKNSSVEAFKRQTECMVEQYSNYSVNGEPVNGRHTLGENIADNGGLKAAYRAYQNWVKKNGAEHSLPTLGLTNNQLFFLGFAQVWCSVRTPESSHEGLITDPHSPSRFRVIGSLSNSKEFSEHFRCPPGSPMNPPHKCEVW
How it was run: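 Where used, the ECE-1 inhibitor (100 μM) was preincubated with enzyme on ice for 30 min at matching pH before substrate was added. Products were resolved by reversed-phase HPLC and identified by MALDI TOF/TOF mass spectrometry.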

HEK-CLR-RAMP1 cells [3] = assay: CGRP-induced Ca2+ signaling, desensitization and resensitization; type: cell-based, human; conditions: SM-19712 10 μM
How it was run: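 HEK-CLR-RAMP1 cells were loaded with Fura-2AM; [Ca2+]i read at 37°C. Single challenge used CGRP 30 nM. For desensitization/resensitization: CGRP 100 nM or vehicle (1 h, 37°C), wash, 0–6 h recovery, CGRP 30 nM rechallenge. Variants: SM-19712 10 μM (20–60 min preincubation, kept throughout); ECE-1 or non-targeting siRNA pools, 72 h; transient ECE-1a-d-GFP. Response given as % of vehicle-treated cells, n ≥ 3.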

HEK-B2R-V2RCT cells = assay: B2R-V2RCT recycling and colocalization with β-arrestin2-GFP; type: cell-based, human; conditions: 2 h recovery, SM-19712 10 μM
How it was run: (§1)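 HEK cells stably expressing HA-tagged B2R or B2R-V2RCT were transiently transfected with β-arrestin2-GFP. Surface receptors were labelled with anti-HA11 (1:100, 30 min, 37°C), then given BK 100 nM for 10 min and recovered in BK-free medium (B2R 1 h; B2R-V2RCT 2 h). SM-19712 10 μM or DMSO was preincubated 20–60 min and kept throughout. Cells were PFA-fixed for confocal imaging; plasma-membrane fraction of fluorescence and colocalization coefficient (0–1) were scored in >20 cells/experiment, n ≥ 3.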

HEK-B2R cells = assay: B2R recycling and colocalization with β-arrestin2-GFP; type: cell-based, human; conditions: SM-19712 10 μM
How it was run: as §1

A549 cells = assay: Resensitization of ATII-induced Ca2+ signaling; type: cell-based, human; conditions: ATII 1 μM 1 h, 1 h recovery; SM-19712 10 μM; endogenous AT1AR and ECE-1
How it was run: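 A549 cells (native AT1AR, ECE-1) were loaded with Fura-2AM for [Ca2+]i at 37°C. They were preincubated with ATII 1 μM or vehicle (1 h, 37°C), washed, recovered 1 h, then rechallenged with ATII 1 μM. SM-19712 10 μM or DMSO was preincubated 20–60 min and kept throughout. Response was expressed as % of vehicle-treated cells.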

HEK-CLR-RAMP1 cells [4] = assay: CLR and RAMP1 endocytosis and recycling; type: cell-based, human
How it was run: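 Surface CLR and RAMP1 on HEK-CLR-RAMP1 cells were antibody-labelled via HA11 and Myc epitopes (1:100, 30 min, 37°C). Cells then received CGRP 100 nM for 1 h, were washed, and recovered 0–6 h in CGRP-free medium. Cells were either treated with SM-19712 10 μM (20–60 min preincubation, kept throughout) or transfected 72 h earlier with ECE-1 vs non-targeting siRNA. Confocal scoring gave % total cellular fluorescence at plasma membrane at 6 h.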

[5] = test system: HEK-CLR-RAMP1+βARR2-GFP cells; assay: Trafficking and colocalization of β-arrestin2-GFP and CLR/RAMP1; type: cell-based, human; conditions: recovery up to 4 h in CGRP-free medium
How it was run: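 HEK-CLR-RAMP1 cells transiently transfected with β-arrestin2-GFP had surface CLR (HA11) and RAMP1 (Myc) labelled. Cells were given CGRP (2 min to 1 h), washed, and recovered in CGRP-free medium for 1–4 h. SM-19712 10 μM, bafilomycin A1 0.15 or 1 μM, or DMSO was preincubated 20–60 min and kept throughout. After PFA fixation and confocal imaging, β-arrestin2/CLR endosomal colocalization coefficient was measured at 4 h recovery.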

Structure (SMILES): Cc1nn(-c2ccccc2)c(NC(=O)NS(=O)(=O)c2ccc(Cl)cc2)c1C#N.[Na] [SM-19712]
- Effect on response to a single challenge with CGRP ([Ca2+]i) (SK-N-MC cells; CGRP 100 nM): did not affect magnitude or duration
- Effect on desensitization of CGRP-induced Ca2+ signaling (SK-N-MC cells): did not affect desensitization
- Inhibition of resensitization of CGRP-induced Ca2+ signaling (SK-N-MC cells; 4 h recovery): 33%
- Effect on degradation of internalized 125I-His8-CGRP (HEK-CLR-RAMP1 cells [1]): prevented degradation
- Effect on rhECE-1 degradation of CGRP ([2]; preincubated with ECE-1 on ice 30 min, pH 5.5): abolished
- Effect on rhECE-1 degradation of BK ([2]; rhECE-1 83 nM, pH 5.5 and 7.4): prevented this degradation
- Effect on response to a single challenge with CGRP ([Ca2+]i) (HEK-CLR-RAMP1 cells [3]; CGRP 30 nM): did not affect magnitude or duration
- Effect on desensitization of CGRP-induced Ca2+ signaling (HEK-CLR-RAMP1 cells [3]): did not affect desensitization
- Effect on resensitization of CGRP-induced Ca2+ signaling (HEK-CLR-RAMP1 cells [3]; 0–6 h recovery): strongly inhibited resensitization at all times
- Change of colocalization coefficient of B2R-V2RCT with β-arrestin2 (HEK-B2R-V2RCT cells): twofold increase
- Effect on localization of B2R-V2RCT during recovery (HEK-B2R-V2RCT cells; BK 100 nM 10 min): causing it retention in endosomes with β-arrestin2
- Reduction of recycling of B2R-V2RCT (HEK-B2R-V2RCT cells; BK 100 nM 10 min): ~50% and > 50%
- Effect on colocalization coefficient of β-arrestin2 and B2R (HEK-B2R cells; 1 h recovery): did not affect colocalization with B2R
- Reduction of recycling of B2R (HEK-B2R cells; BK 100 nM 10 min, 1 h recovery): < 10%
- Effect on BK-induced trafficking of B2R and β-arrestin2 (HEK-B2R cells; BK 100 nM 10 min, 60 min recovery): did not affect this trafficking
- Effect on resensitization of responses to ATII (A549 cells): did not affect resensitization
- Inhibition of recycling of CLR (CLR at the plasma membrane) (HEK-CLR-RAMP1 cells [4]; 6 h recovery after CGRP 100 nM 1 h, SM-19712 10 μM, siRNA 72 h): > 50%
- Effect on localization of CLR/RAMP1 after recovery in CGRP-free medium (HEK-CLR-RAMP1 cells [4]; CGRP 100 nM 1 h, wash, 6 h recovery): caused their retention in endosomes even at 6 h
- Effect on localization of CLR (RAMP1) and β-arrestin2 during recovery [5]: caused their retention in endosomes

— article PMC2099187 (The Journal of Cell Biology, 2007)
